Source: ChEMBL document CHEMBL4622923, “Discovery of 4-Phenylpiperidine-2-Carboxamide Analogues as Serotonin 5-HT2C Receptor-Positive Allosteric Modulators with Enhanced Drug-like Properties” (J Med Chem, 2020)

Legend:
[1] = molecular target: CYP3A4 (Homo sapiens, UniProt P08684); experiment: Inhibition of CYP3A4 (unknown origin) at 10 uM relative to control; format: ADME
Outline: (§1)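 Each CYP isoform inhibition assay run with test compound at 10 µM; reported as percent inhibition.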

[2] = Half life in Sprague-Dawley rat at 20 mg/kg, po; format: ADME, organism-based; settings: in vivo
Outline: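 Male Sprague-Dawley rats (200–250 g, n = 3/group) dosed orally at 20 mg/kg in 10% DMSO:90% HP-β-CD. Retro-orbital blood sampled at 0.25, 0.5, 1, 2, 4, 8 and 24 h post-dose; plasma analysed externally. Noncompartmental analysis: λ from least-squares terminal log-linear slope, t1/2 = 0.693/λ; mean ± SEM.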

[3] = molecular target: 5-hydroxytryptamine receptor 6 (Homo sapiens) (UniProt P50406); experiment: Displacement of [3H]-LSD from human 5HT6 stably expressed in HEK cell membranes at 10 uM incubated for 90 mins under dark condition by scintillation counting analysis relative to control
Sequence of 5-hydroxytryptamine receptor 6 (Homo sapiens) (P50406 whole entry): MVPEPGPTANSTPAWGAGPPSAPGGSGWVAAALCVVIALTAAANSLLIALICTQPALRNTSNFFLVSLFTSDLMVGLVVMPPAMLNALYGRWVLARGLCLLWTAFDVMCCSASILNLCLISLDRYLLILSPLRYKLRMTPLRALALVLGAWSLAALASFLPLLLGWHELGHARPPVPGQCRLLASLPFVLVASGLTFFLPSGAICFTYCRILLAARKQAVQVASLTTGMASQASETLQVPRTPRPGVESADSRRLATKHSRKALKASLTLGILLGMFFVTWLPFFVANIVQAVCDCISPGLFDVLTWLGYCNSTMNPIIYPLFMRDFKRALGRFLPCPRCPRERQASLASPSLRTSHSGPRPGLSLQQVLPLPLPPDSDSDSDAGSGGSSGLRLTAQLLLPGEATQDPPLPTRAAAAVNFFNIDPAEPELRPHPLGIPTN

[4] = molecular target: D(3) dopamine receptor (Homo sapiens) (UniProt P35462); experiment: Displacement of [3H]-N-methylspiperone from dopamine D3 receptor (unknown origin) at 10 uM incubated for 90 mins under dark condition by scintillation counting analysis relative to control
Sequence of D(3) dopamine receptor (Homo sapiens) (P35462 whole entry): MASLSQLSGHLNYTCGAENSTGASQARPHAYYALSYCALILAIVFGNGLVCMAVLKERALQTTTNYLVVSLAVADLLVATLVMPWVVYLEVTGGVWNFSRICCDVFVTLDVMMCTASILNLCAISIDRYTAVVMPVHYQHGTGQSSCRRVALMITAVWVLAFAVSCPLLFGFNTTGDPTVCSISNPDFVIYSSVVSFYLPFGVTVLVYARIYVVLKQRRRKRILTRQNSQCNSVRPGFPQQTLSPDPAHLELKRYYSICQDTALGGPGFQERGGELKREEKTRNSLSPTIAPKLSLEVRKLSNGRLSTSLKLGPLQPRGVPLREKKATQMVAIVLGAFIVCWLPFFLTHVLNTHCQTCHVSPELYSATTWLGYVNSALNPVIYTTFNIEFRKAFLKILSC

[5] = AUC (0 to infinity) in Sprague-Dawley rat at 20 mg/kg, po; format: ADME, organism-based; parameters: dose 20 mg/kg, time infinity, route oral; settings: in vivo
[6] = AUC (0 to infinity) in Sprague-Dawley rat at 10 mg/kg, iv; format: ADME, organism-based; parameters: dose 10 mg/kg, route intravenous, time infinity; settings: in vivo
[7] = molecular target: CYP2C19 (Homo sapiens, UniProt P33261); experiment: Inhibition of CYP2C19 (unknown origin) at 10 uM relative to control; format: ADME; outline: as §1
Sequence of CYP2C19 (P33261 whole entry): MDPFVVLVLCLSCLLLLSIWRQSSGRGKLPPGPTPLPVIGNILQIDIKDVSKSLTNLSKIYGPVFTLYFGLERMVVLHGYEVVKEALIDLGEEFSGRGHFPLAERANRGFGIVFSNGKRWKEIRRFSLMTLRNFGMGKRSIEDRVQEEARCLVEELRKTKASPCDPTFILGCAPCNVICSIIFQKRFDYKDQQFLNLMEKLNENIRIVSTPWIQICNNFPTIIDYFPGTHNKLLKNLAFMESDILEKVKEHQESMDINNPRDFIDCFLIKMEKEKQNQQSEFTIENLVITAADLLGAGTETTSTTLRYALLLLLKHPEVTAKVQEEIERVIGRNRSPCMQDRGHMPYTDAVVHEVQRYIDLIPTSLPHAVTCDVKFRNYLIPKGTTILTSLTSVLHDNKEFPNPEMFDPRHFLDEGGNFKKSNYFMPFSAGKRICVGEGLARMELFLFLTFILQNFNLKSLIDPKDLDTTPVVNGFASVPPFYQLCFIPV

[8] = Clearance in Sprague-Dawley rat at 10 mg/kg, iv; format: ADME, organism-based; settings: in vivo
Outline: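 Male Sprague-Dawley rats (200–250 g; n = 3/group) received a single iv dose in 10% DMSO:90% HP-β-CD. Retro-orbital blood was sampled before dosing and at 0.08, 0.25, 0.5, 1, 2, 4, 8 and 24 h. Plasma levels were measured. Parameters came from noncompartmental analysis, reported as mean ± SEM.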

[9] = molecular target: Alpha-2B adrenergic receptor (Homo sapiens) (UniProt P18089); experiment: Displacement of [3H]-rauwolscine from human adrenergic alpha2B receptor transiently expressed in HEKT cell membranes at 10 uM incubated for 90 mins under dark condition by scintillation counting analysis relative to control
Sequence of Alpha-2B adrenergic receptor (Homo sapiens) (P18089 whole entry): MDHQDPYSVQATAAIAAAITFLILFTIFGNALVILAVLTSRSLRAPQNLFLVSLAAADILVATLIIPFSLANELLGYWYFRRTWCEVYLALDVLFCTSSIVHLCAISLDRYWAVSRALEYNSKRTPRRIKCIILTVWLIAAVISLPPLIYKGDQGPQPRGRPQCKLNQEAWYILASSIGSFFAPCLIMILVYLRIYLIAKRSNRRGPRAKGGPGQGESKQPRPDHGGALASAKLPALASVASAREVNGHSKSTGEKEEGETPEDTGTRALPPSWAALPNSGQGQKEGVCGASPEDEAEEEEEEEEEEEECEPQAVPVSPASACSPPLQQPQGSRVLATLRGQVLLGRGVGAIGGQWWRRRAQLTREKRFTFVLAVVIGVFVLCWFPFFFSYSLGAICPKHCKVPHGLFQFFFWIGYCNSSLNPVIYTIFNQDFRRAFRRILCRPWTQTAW

[10] = system: Rattus norvegicus; experiment: In vivo agonist activity at 5HT2CR in Sprague-Dawley rat assessed as increase in number of rat choosing drug associated lever at 0.5 to 5 mg/kg, ip treated 30 mins prior to test by drug discrimination test; format: organism-based; settings: 0.5 h
Outline: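 Male Sprague-Dawley rats (n = 13), water-restricted, trained to discriminate WAY163909 (0.75 mg/kg ip, 15 min pretreatment) from saline in a two-lever FR20 water-reinforced task. Test compound given ip at 0.5, 1.0, 2.0 and 5.0 mg/kg, 30 min before a 15 min test. Read-out is the percentage of rats selecting the WAY163909 lever; response rate is also recorded.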

[11] = molecular target: T1, 5-hydroxytryptamine receptor 2C (Homo sapiens) (UniProt P28335); experiment: Displacement of [3H]-mesulergine from human 5HT2C expressed in HEKT cell membranes at 10 uM incubated for 90 mins under dark condition by scintillation counting analysis relative to control
T1 sequence (whole entry): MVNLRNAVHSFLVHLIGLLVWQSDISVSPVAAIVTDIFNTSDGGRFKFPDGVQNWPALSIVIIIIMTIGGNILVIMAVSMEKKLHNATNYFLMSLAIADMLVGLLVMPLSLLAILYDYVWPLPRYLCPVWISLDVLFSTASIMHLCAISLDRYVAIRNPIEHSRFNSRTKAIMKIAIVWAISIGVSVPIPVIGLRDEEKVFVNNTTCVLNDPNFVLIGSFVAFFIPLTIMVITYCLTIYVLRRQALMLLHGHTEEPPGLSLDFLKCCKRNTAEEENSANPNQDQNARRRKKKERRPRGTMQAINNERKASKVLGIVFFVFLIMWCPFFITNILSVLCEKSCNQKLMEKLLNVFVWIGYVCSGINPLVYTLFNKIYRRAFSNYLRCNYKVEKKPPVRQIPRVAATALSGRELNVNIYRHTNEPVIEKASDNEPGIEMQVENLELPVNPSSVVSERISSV

[12] = molecular target: 5-hydroxytryptamine receptor 3A (Homo sapiens) (UniProt P46098); experiment: Displacement of [3H]-LY278584 from human 5HT3R transiently expressed in HEKT cell membranes at 10 uM incubated for 90 mins under dark condition by scintillation counting analysis relative to control
Sequence of 5-hydroxytryptamine receptor 3A (Homo sapiens) (P46098 whole entry): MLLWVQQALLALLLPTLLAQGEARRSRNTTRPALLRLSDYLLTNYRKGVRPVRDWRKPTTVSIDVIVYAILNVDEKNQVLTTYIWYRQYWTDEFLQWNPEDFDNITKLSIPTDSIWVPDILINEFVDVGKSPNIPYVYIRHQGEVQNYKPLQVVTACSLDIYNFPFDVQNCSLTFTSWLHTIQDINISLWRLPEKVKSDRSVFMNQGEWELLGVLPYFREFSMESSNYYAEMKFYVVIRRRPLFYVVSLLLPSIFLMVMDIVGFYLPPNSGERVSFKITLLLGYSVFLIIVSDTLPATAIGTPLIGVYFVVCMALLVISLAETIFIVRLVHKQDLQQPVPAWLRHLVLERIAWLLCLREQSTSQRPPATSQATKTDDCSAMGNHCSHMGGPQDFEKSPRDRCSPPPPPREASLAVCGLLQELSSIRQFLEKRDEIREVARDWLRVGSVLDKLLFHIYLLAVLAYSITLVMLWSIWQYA

[13] = molecular target: Cannabinoid receptor 2 (Homo sapiens) (UniProt P34972); experiment: Displacement of [3H]-CP55940 from human CB2 receptor expressed in HEK-Flp-In cell membranes at 10 uM incubated for 90 mins under dark condition by scintillation counting analysis relative to control
Sequence of Cannabinoid receptor 2 (Homo sapiens) (P34972 whole entry): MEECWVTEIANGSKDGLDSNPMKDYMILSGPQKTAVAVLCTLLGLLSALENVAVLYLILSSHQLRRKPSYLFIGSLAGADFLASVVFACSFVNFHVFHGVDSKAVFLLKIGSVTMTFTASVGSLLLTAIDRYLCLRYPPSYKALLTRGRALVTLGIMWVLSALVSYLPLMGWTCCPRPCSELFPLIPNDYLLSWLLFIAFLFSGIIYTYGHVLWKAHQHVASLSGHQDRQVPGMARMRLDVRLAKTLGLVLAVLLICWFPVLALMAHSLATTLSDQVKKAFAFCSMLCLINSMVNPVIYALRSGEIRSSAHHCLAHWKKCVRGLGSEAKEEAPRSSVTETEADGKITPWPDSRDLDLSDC

Sequence of CYP3A4 (P08684 whole entry, canonical isoform): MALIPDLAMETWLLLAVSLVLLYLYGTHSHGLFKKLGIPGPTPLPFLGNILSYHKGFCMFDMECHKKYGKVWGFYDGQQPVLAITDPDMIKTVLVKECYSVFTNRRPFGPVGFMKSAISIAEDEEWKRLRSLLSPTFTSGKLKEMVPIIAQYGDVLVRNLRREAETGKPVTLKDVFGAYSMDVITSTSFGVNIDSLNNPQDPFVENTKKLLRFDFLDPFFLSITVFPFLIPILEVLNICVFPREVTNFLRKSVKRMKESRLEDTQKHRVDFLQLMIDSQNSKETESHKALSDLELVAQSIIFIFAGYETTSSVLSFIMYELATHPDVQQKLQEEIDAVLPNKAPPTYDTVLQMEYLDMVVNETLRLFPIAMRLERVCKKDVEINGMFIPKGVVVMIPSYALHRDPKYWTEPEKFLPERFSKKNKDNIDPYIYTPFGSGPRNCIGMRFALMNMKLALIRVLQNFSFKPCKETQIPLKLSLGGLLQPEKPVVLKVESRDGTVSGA

## O=C(NC[C@H](O)CO)[C@@H]1C[C@H](c2ccccc2)CCN1 (mixture of isomers)
[1]
  inhibition at 10 µM: 0%
[2]
  t1/2: 4.4 h
[3]
  inhibition: 2.5%
[4]
  inhibition: 19.4%
[5]
  AUC: 2244.7 ng·h/mL
[6]
  AUC: 3065.6 ng·h/mL
[7]
  inhibition at 10 µM: 0%
[8]
  CL: 54.7 mL/min/kg
[9]
  inhibition: 14.5%
[10]
  Activity: Non-Toxic
[11]
  inhibition: 26.9%
[12]
  inhibition: 22.3%
[13]
  inhibition: 30.6%
